{
  "source": "ChEMBL document CHEMBL4270643",
  "about": "“Structure-based drug design: Synthesis and biological evaluation of quinazolin-4-amine derivatives as selective Aurora A kinase inhibitors” (Eur J Med Chem, 2018)",
  "key": {"Mus musculus [1]": {"system": "Mus musculus", "assay": "Toxicity in BALB/c athymic nude mouse xenografted with human MDA-MB-231 cells assessed as effect on liver weight at 30 mg/kg, ig administered every 2 days for 18 days measured post last dose", "assay_type": "organism-based", "conditions": "in vivo, po", "method_in_brief": "(§1)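 Xenograft-bearing nude mice dosed intragastrically every 2 days for 18 days; body weight tracked throughout. After treatment ended, liver, lung, kidney and spleen weighed in untreated, vehicle and dosed groups; unpaired two-tailed t-test; mean ±SD, n=4.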"}, "SK-BR-3": {"system": "SK-BR-3", "assay": "Antiproliferative activity against human SKBR3 cells after 48 hrs by CCK8 assay", "assay_type": "functional, cell-based", "conditions": "Homo sapiens, SK-BR-3, 48 h; read-out: IC50"}, "K562": {"system": "K562", "assay": "Antiproliferative activity against human K562 cells after 48 hrs by CCK8 assay", "assay_type": "functional, cell-based", "conditions": "Homo sapiens, K562, 48 h; read-out: IC50"}, "Mus musculus [2]": {"system": "Mus musculus", "assay": "Toxicity in BALB/c athymic nude mouse xenografted with human MDA-MB-231 cells assessed as effect on kidney weight at 30 mg/kg, ig administered every 2 days for 18 days measured post last dose", "assay_type": "organism-based", "conditions": "in vivo, po", "method_in_brief": "as §1"}, "MDA-MB-231 [3]": {"system": "MDA-MB-231", "assay": "Cell cycle arrest in human MDA-MB-231 cells assessed as accumulation at G2/M phase after 24 hrs by propidium iodide staining based flow cytometry", "assay_type": "functional", "method_in_brief": "(§2)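 MDA-MB-231 cells exposed to test compound at indicated doses, MLN8237, or 0.1% DMSO control for 24 h; cell-cycle distribution, including G2/M and 4N/8N populations, read by flow cytometry.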"}, "MDA-MB-231 [4]": {"system": "MDA-MB-231", "assay": "Antiproliferative activity against human MDA-MB-231 cells after 48 hrs by CCK8 assay", "assay_type": "functional, cell-based", "conditions": "MDA-MB-231, 48 h"}, "MDA-MB-231 [5]": {"system": "MDA-MB-231", "assay": "Induction of morphological changes in human MDA-MB-231 cells assessed as monopolar/multipolar spindle formation at 1 uM by DAPI staining based microscopic analysis", "assay_type": "functional, cell-based", "method_in_brief": "(§3)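 MDA-MB-231 cells incubated 24 h with 1 µM compound or 0.1% DMSO; immunofluorescence imaging of centrosomes, spindles and nuclei at ×1000 to score spindle polarity and chromosome alignment at the metaphase plate.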"}, "MDA-MB-231 [6]": {"system": "MDA-MB-231", "assay": "Induction of apoptosis in human MDA-MB-231 cells assessed as annexin-V positive cells at 2 uM after 48 hrs by Annexin-V-FITC/propidium iodide staining based flow cytometry (reference value: 15.46 +/- 1.18%)", "assay_type": "functional"}, "Mus musculus [7]": {"system": "Mus musculus", "assay": "Toxicity in BALB/c athymic nude mouse xenografted with human MDA-MB-231 cells assessed as effect on MCHC level at 30 mg/kg, ig administered every 2 days for 18 days measured post last dose", "assay_type": "organism-based", "conditions": "in vivo, po", "method_in_brief": "(§4)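 After the 18-day intragastric course (every 2 days), blood cell counts taken from untreated, vehicle and dosed mice; groups compared by unpaired two-tailed t-test; mean ±SD, n=4.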"}, "Mus musculus [8]": {"system": "Mus musculus", "assay": "Toxicity in BALB/c athymic nude mouse xenografted with human MDA-MB-231 cells assessed as effect on RDW-CV level at 30 mg/kg, ig administered every 2 days for 18 days measured post last dose", "assay_type": "organism-based", "conditions": "in vivo, po", "method_in_brief": "as §4"}, "MDA-MB-231 [9]": {"system": "MDA-MB-231", "assay": "Cell cycle arrest in human MDA-MB-231 cells assessed as accumulation of cells with 4N/8N DNA content after 24 hrs by propidium iodide staining based flow cytometry", "assay_type": "functional", "method_in_brief": "as §2"}, "Homo sapiens": {"species": "Homo sapiens", "assay": "Selectivity ratio of IC50 for Aurora B (unknown origin) to IC50 for Aurora A (unknown origin)"}, "[10]": {"target": "T1, Aurora kinase A (Homo sapiens) (UniProt O14965)", "T1 sequence (whole entry)": "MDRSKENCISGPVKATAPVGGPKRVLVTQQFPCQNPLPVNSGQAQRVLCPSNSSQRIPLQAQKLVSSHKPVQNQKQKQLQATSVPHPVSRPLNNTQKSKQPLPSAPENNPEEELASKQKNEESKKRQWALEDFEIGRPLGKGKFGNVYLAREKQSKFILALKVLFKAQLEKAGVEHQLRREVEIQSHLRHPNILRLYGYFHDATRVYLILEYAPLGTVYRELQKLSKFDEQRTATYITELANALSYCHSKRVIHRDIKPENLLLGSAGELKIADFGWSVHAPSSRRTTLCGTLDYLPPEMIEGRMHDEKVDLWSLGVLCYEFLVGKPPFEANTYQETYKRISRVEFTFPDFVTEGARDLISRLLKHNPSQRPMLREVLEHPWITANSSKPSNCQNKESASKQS", "assay": "Inhibition of Aurora A phosphorylation at Thr288 residue in human 293T cells at 1 to 2 uM after 24 hrs by western blot analysis", "assay_type": "cell-based", "method_in_brief": "(§5)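 293T cells treated 24 h with increasing doses or 0.1% DMSO control; lysates probed by Western blot for p-Aurora A (Thr288) and p-histone H3 (Ser10), with GAPDH as loading control.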"}, "Mus musculus [11]": {"system": "Mus musculus", "assay": "Toxicity in BALB/c athymic nude mouse xenografted with human MDA-MB-231 cells assessed as effect on RBC level at 30 mg/kg, ig administered every 2 days for 18 days measured post last dose", "assay_type": "organism-based", "conditions": "in vivo, po", "method_in_brief": "as §4"}, "MDA-MB-231 [12]": {"system": "MDA-MB-231", "assay": "Induction of apoptosis in human MDA-MB-231 cells assessed as annexin-V positive cells at 5 uM after 48 hrs by Annexin-V-FITC/propidium iodide staining based flow cytometry (reference value: 15.46 +/- 1.18%)", "assay_type": "functional"}, "Mus musculus [13]": {"system": "Mus musculus", "assay": "Toxicity in BALB/c athymic nude mouse xenografted with human MDA-MB-231 cells assessed as effect on HCT level at 30 mg/kg, ig administered every 2 days for 18 days measured post last dose", "assay_type": "organism-based", "conditions": "in vivo, po", "method_in_brief": "as §4"}, "Mus musculus [14]": {"system": "Mus musculus", "assay": "Toxicity in BALB/c athymic nude mouse xenografted with human MDA-MB-231 cells assessed as effect on PLT level at 30 mg/kg, ig administered every 2 days for 18 days measured post last dose", "assay_type": "organism-based", "conditions": "in vivo, po", "method_in_brief": "as §4"}, "MDA-MB-231 [15]": {"system": "MDA-MB-231", "assay": "Induction of morphological changes in human MDA-MB-231 cells assessed as defects in chromosomal alignment at 1 uM by DAPI staining based microscopic analysis", "assay_type": "functional, cell-based", "method_in_brief": "as §3"}, "Mus musculus [16]": {"system": "Mus musculus", "assay": "Toxicity in BALB/c athymic nude mouse xenografted with human MDA-MB-231 cells assessed as effect on spleen weight at 30 mg/kg, ig administered every 2 days for 18 days measured post last dose", "assay_type": "organism-based", "conditions": "in vivo, po", "method_in_brief": "as §1"}, "Aurora kinase B": {"target": "Aurora kinase B (Homo sapiens, UniProt Q96GD4)", "sequence (Q96GD4 whole entry)": "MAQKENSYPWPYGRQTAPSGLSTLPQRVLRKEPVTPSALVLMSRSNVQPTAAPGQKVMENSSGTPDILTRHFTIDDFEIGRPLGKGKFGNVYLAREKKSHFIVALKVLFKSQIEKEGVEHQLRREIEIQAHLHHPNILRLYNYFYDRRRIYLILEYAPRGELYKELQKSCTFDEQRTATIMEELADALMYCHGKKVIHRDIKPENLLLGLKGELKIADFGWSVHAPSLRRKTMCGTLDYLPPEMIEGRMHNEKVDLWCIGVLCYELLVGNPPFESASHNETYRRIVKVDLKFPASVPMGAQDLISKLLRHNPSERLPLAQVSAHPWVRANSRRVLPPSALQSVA", "assay": "Inhibition of Aurora B in human 293T cells assessed as reduction in histone H3 phosphorylation at Ser10 residue at 1 to 2 uM after 24 hrs by Western blot analysis", "assay_type": "cell-based", "method_in_brief": "as §5"}, "[17]": {"target": "T1, Aurora kinase A (Homo sapiens)", "assay": "Inhibition of Aurora A phosphorylation at Thr288 residue in human 293T cells at 1 uM after 24 hrs by western blot analysis", "assay_type": "cell-based", "method_in_brief": "as §5"}, "MDA-MB-231 [18]": {"system": "MDA-MB-231", "assay": "Inhibition of colony formation in human MDA-MB-231 cells assessed as reduction in number of colonies at 3 uM after 7 days by crystal violet staining based assay", "assay_type": "functional, cell-based", "method_in_brief": "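Colony formation of MDA-MB-231 cells grown 7 days with 3 µM compound or 0.1% DMSO; colony numbers counted and compared against control.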"}, "Mus musculus [19]": {"system": "Mus musculus", "assay": "Toxicity in BALB/c athymic nude mouse xenografted with human MDA-MB-231 cells assessed as effect on lung weight at 30 mg/kg, ig administered every 2 days for 18 days measured post last dose", "assay_type": "organism-based", "conditions": "in vivo, po", "method_in_brief": "as §1"}, "Mus musculus [20]": {"system": "Mus musculus", "assay": "Toxicity in BALB/c athymic nude mouse xenografted with human MDA-MB-231 cells assessed as effect on WBC level at 30 mg/kg, ig administered every 2 days for 18 days measured post last dose", "assay_type": "organism-based", "conditions": "in vivo, po", "method_in_brief": "as §4"}, "MCF7": {"system": "MCF7", "assay": "Antiproliferative activity against human MCF7 cells after 48 hrs by CCK8 assay", "assay_type": "functional, cell-based", "conditions": "Homo sapiens, MCF7, 48 h; read-out: IC50"}, "HeLa": {"system": "HeLa", "assay": "Antiproliferative activity against human HeLa cells after 48 hrs by CCK8 assay", "assay_type": "functional, cell-based", "conditions": "Homo sapiens, HeLa, 48 h; read-out: IC50"}},
  "note": "The source made the active and inactive calls. No cut-off for these calls is given here.",
  "data": [
    {"smiles": "CCOC(=O)C1CCN(c2ccc3c(Nc4cc(C)[nH]n4)nc(-c4ccccc4)nc3c2)CC1", "values": [
      {"measurement": "Activity", "setting": "Mus musculus [1]", "result": "Non-Toxic"},
      {"measurement": "IC50", "setting": "SK-BR-3", "result": 2.4, "unit": "µM"},
      {"measurement": "IC50", "setting": "K562", "result": 1.09, "unit": "µM"},
      {"measurement": "Activity", "setting": "Mus musculus [2]", "result": "Non-Toxic"},
      {"measurement": "Activity", "setting": "MDA-MB-231 [3]", "result": "Dose-dependent effect"},
      {"measurement": "IC50", "setting": "MDA-MB-231 [4]", "result": 1.19, "unit": "µM"},
      {"measurement": "Activity", "setting": "MDA-MB-231 [5]", "result": "Active"},
      {"measurement": "Activity", "setting": "MDA-MB-231 [6]", "result": 42.33, "unit": "%"},
      {"measurement": "Activity", "setting": "Mus musculus [7]", "result": "Non-Toxic"},
      {"measurement": "Activity", "setting": "Mus musculus [8]", "result": "Non-Toxic"},
      {"measurement": "Activity", "setting": "MDA-MB-231 [9]", "result": "Dose-dependent effect"},
      {"measurement": "Ratio IC50", "setting": "Homo sapiens", "result": 66},
      {"measurement": "inhibition", "setting": "[10]", "result": "Active"},
      {"measurement": "Activity", "setting": "Mus musculus [11]", "result": "Non-Toxic"},
      {"measurement": "Activity", "setting": "MDA-MB-231 [12]", "result": 47.1, "unit": "%"},
      {"measurement": "Activity", "setting": "Mus musculus [13]", "result": "Non-Toxic"},
      {"measurement": "Activity", "setting": "Mus musculus [14]", "result": "Non-Toxic"},
      {"measurement": "Activity", "setting": "MDA-MB-231 [15]", "result": "Active"},
      {"measurement": "Activity", "setting": "Mus musculus [16]", "result": "Non-Toxic"},
      {"measurement": "inhibition (INH)", "setting": "Aurora kinase B", "result": "Not Active"},
      {"measurement": "inhibition", "setting": "[17]", "result": "Active"},
      {"measurement": "Activity", "setting": "MDA-MB-231 [18]", "result": "Active"},
      {"measurement": "Activity", "setting": "Mus musculus [19]", "result": "Non-Toxic"},
      {"measurement": "Activity", "setting": "Mus musculus [20]", "result": "Non-Toxic"},
      {"measurement": "IC50", "setting": "MCF7", "result": 2.23, "unit": "µM"},
      {"measurement": "IC50", "setting": "HeLa", "result": 0.45, "unit": "µM"}
    ]}
  ]
}
